Data published in ChEMBL document CHEMBL4814057, “4-4-(Anilinomethyl)-3-[4-(trifluoromethyl)phenyl]-1H-pyrazol-1-ylbenzoic acid derivatives as potent anti-gram-positive bacterial agents” (Eur J Med Chem, 2021).
Active and inactive are the calls of the source. No cut-off for these calls is given here.

Tested on: Staphylococcus aureus
Assay: Antibacterial activity against methicillin resistant Staphylococcus aureus ATCC 700699 persisters assessed as reduction in viability at 16 times MIC by colony counting method
Type: functional, organism-based
How it was run: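 Stationary-phase S. aureus from overnight CAMHB culture (35 °C, 200 rpm), washed thrice in PBS, diluted to ~5 × 10^8 CFU/ml. Incubated with antibiotic at 35 °C, 200 rpm. Aliquots taken at set times, washed, serially diluted in PBS, drop-plated (6 × 6) on TSA with 5% sheep blood. Colonies counted after 18–20 h at 35 °C. Triplicates.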

O=C(O)c1ccc(-n2cc(CNc3cc(F)cc(C(F)(F)F)c3)c(-c3ccc(C(F)(F)F)cc3)n2)cc1
Activity: Active
